GRK2 aptamer HTS: blocks RNA aptamer binding to human GRK2; P25098; bead flow cytometry, FAM-aptamer displacement from GRK2; inhibition of aptamer binding, % at 10 µM; hit rate 0.59% among 330,000;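 active = inhibition of aptamer binding above 40%, roughly 3 SD of noise, on plates passing a quality check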;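 also: median bead fluorescence of bound FAM aptamer so fluorescent compounds give negative values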
DDE Tn6 FP inh: inhibitors of Tn6 peptide binding to human fibrin DD(E). Fibrin DD(E) TRITC-Tn6 fluorescence polarization displacement. hit rate 0.21% among 370,000. AID 720509. inhibition, % at 8.3 µM;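 active = inhibition above a per-campaign cutoff: mean of compounds within control limits plus 3 SD, cut at about 15% in these data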
Target sequence (P02675 whole entry, looked up): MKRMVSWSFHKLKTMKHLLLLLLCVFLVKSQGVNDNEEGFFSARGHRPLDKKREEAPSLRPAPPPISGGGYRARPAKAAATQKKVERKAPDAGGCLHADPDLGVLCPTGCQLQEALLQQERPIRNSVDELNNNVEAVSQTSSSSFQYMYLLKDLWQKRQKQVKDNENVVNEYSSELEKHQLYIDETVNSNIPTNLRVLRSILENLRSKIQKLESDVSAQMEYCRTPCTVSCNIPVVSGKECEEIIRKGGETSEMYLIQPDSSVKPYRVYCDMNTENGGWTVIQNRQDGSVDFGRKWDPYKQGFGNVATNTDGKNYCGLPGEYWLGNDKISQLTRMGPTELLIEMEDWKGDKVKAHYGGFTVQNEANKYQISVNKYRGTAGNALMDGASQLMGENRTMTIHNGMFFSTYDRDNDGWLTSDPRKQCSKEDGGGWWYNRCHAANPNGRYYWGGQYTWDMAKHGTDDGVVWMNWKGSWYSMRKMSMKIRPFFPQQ
CAL PDZ FP-1: inhibitors of human CAL PDZ peptide binding; Q9HD26; AID 504414; hit rate 0.02% among 330,000; inhibition, % at 20 µM; purified CAL PDZ, TMR-peptide fluorescence polarization, 1 h;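 active = highest replicate inhibition of at least 40%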
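material = purified tagged CAL PDZ domain construct (CerCALP) | compound dosing = 20 µM, one dose | times = 1 h at RT | measured by = fluorescence polarization from S- and P-plane intensities, G-factor corrected | read-out = inhibition from polarization loss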
CAL PDZ FP-2: inhibitors of human CAL PDZ peptide binding | Q9HD26 | purified CAL PDZ, TMR-peptide fluorescence polarization, 1 h | hit rate 0.92% among 300,000 | inhibition, % at 24.9 µM | AID 602252;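 active = mean inhibition of at least 30% with at least half of replicates also reaching 30%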
DDE Tn7 FP inh: disrupts Tn7 cyclic peptide binding to fibrin D-Dimer-E complex; FP displacement of FITC-Tn7 peptide from fibrin DD(E); 0% = median of compound wells per plate; inhibition, % at 8.3 µM; hit rate 0.13% among 370,000;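 active = inhibition above the mean of compounds falling within the control limits plus 3 SD of them, cut at about 14% in these data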
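Assay system: human fibrin DD(E). Input: DD(E) 2 µM final. Medium: Tris buffer with calcium and detergent, pH 7.8. Compound dosing: single point at 8.3 µM. Timing: 10 min plus 3 h, room temperature. Technique: fluorescence polarization of the labelled Tn7 tracer. Read-out: percent inhibition. Replicates: singlicate testing.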
ARNT TACC3 PPI: disrupts binding between human ARNT and TACC3. inhibition, % at 9.99 µM. AID 623870. AlphaScreen His-ARNT PAS-B/GST-TACC3 binding, luminescence; TACC3 fragment carries E629A point mutation. hit rate 0.66% among 390,000;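 active = mean inhibition of replicates at least 50% and at least half of replicates each reaching 50%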
GRK2 inh confirm: human GRK2 inhibition confirmation, cherry pick 1 | shares compounds with GRK2 aptamer HTS | bead-bound GRK2, FAM-aptamer displacement, flow cytometry | aptamer displacement, % at 10 µM | hit rate 4% among 2,000 | AID 504451;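 active = aptamer displacement above 40%, near three times the noise of non-fluorescent compounds, on plates passing quality checks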;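 also: negative values mostly reflect intrinsic compound fluorescence rather than true enhancement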
Aptamer quench 1: counter-screen for GRK2 aptamer inhibitors: fluorescent aptamer quenchers; shares compounds with GRK2 aptamer HTS; Fluorescent RNA aptamer beads, quenching, flow cytometry; stronger effect = higher value; fluorescence change (kMESF span), kMESF (test concentration not listed); 110 tested, under 10 active; AID 504521;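 active = compounds whose bead fluorescence drops by more than 37 kMESF across the dose range, marking them as dye quenchers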
FAM quench CP1: quenches fluorescent RNA aptamer, GRK2 hit artifact; Carboxyfluorescein RNA aptamer on beads, flow cytometry quenching; stronger effect = lower value; 2,000 tested, under 10 active; fluorescence response (% of DMSO), % at 10 µM; shares compounds with GRK2 aptamer HTS;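 active = compounds that quench the bead-bound fluorescent RNA probe, cutting fluorescence to under half of the solvent control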;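 also: counterscreen run without GRK2 so only probe quenching by compound is measured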
GRK2 confirm 2: confirmation of human GRK2 inhibitors binding RNA aptamer site; shares compounds with GRK2 aptamer HTS; 360 tested, under 10 active; bead-bound GRK2, FAM-aptamer displacement, flow cytometry; inhibition of aptamer binding, % at 10 µM;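 active = inhibition of aptamer binding above 40%, about triple the noise seen with nonglowing compounds, on plates passing quality control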;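 also: negative values mostly come from compounds that fluoresce themselves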
FAM quench CP2: quenches fluorescent RNA aptamer, GRK2 hit artifact | shares compounds with GRK2 aptamer HTS | fluorescence response vs DMSO, % at 10 µM | 360 tested, under 10 active | carboxyfluorescein RNA aptamer beads, flow cytometry quenching; stronger effect = lower value;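 active = response vs DMSO under 50%, meaning signal dropped by over half, treated as fluorescence quencher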;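 also: labelled aptamer on streptavidin beads without GRK2 as a quench counter-screen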
Of the large screens only hits and unclear results are named; the others gave an inactive call (follow-up assays come after a bar, where shown). Compounds with a hit are over-represented: about 1.8% of the library has one in this group of screens.

CCOc1cccc(/C(O)=C2/C(=O)C(=O)N(CCOC)C2c2ccco2)c1 (stereo not drawn)	GRK2 aptamer HTS 47 (no result: CAL PDZ FP-2) | GRK2 inh confirm inactive | FAM quench CP1 inactive
CC1(C)CC(O)(CNCc2ccc3c(c2)OCO3)CCO1 (stereo not drawn)	none
CC(=O)c1ccc(OCCCC(=O)Nc2cccc(S(=O)(=O)N3CCCCC3)c2)cc1	none | GRK2 inh confirm inactive | FAM quench CP1 inactive
CCOC(=O)C(C)Sc1nc2c(c(=O)[nH]c(=O)n2C)n1C/C=C(/C)Cl (stereo not drawn)	GRK2 aptamer HTS 58 | GRK2 inh confirm 58 | Aptamer quench 1 inactive | FAM quench CP1 inactive
C[C@H]1CN([C@@H](C)CO)C(=O)Cc2cc(NC(=O)CCN3CCOCC3)ccc2O[C@H]1CN(C)S(=O)(=O)c1ccc(Cl)cc1	none (no result: GRK2 aptamer HTS, DDE Tn6 FP inh, CAL PDZ FP-1, CAL PDZ FP-2, DDE Tn7 FP inh)
CCC(=O)N1c2ccc(S(=O)(=O)CCC(=O)NCc3cccs3)cc2CC1C (stereo not drawn)	none | GRK2 confirm 2 inactive | FAM quench CP2 inactive
C[C@@H]1CCCCO[C@H](CN(C)S(=O)(=O)c2ccccc2)[C@@H](C)CN([C@H](C)CO)C(=O)c2cc(NC(=O)NC3CCCCC3)ccc2O1	none (no result: GRK2 aptamer HTS, DDE Tn6 FP inh, CAL PDZ FP-1, CAL PDZ FP-2, DDE Tn7 FP inh)
CC(=O)N1CCc2cc(S(=O)(=O)CCC(=O)NCc3cccs3)ccc21	none (no result: ARNT TACC3 PPI) | GRK2 confirm 2 inactive | FAM quench CP2 inactive
Cc1cccc2c1NC(=O)C2=O	none (no result: GRK2 aptamer HTS)
Cc1nn(-c2ccc(Cl)cc2)c(=O)c2ccccc12	GRK2 aptamer HTS 96 | GRK2 inh confirm inactive | FAM quench CP1 inactive
CN(C[C@@H]1[C@@H](c2ccccc2)[C@H](CO)N1CC1CC1)C(=O)c1ccc(F)cc1	none (no result: GRK2 aptamer HTS, DDE Tn6 FP inh, CAL PDZ FP-1, CAL PDZ FP-2, DDE Tn7 FP inh)
O=C(O)c1ccc(NC(=O)c2cccc(S(=O)(=O)Nc3ccc(C(=O)O)cc3)c2)cc1	none (no result: CAL PDZ FP-1)
O=S(=O)(c1ccc(F)cc1)N1CCCNCC1	none | GRK2 inh confirm inactive | FAM quench CP1 inactive
O=C(O)c1cccc(Nc2c3ccccc3nc3ccccc23)c1	GRK2 aptamer HTS 51 (no result: CAL PDZ FP-2) | GRK2 inh confirm inactive | FAM quench CP1 inactive
Cc1[nH]n(-c2ccccc2)c(=O)c1/C=N/O	none
CCS(=O)(=O)N1[C@H](CO)[C@@H](c2ccc(C#Cc3ccccc3F)cc2)[C@@H]1C#N	none (no result: GRK2 aptamer HTS, DDE Tn6 FP inh, CAL PDZ FP-1, CAL PDZ FP-2, DDE Tn7 FP inh)
Cc1cccc(NC(=O)c2nc[nH]c2C(=O)N[C@@H](Cc2ccccc2)C(=O)OCc2ccccc2)c1	GRK2 aptamer HTS 51 | GRK2 inh confirm inactive | FAM quench CP1 inactive | GRK2 confirm 2 inactive | FAM quench CP2 inactive
O=C(CSc1cnc2ccccc2n1)NC1CCCC1	GRK2 aptamer HTS 81 | GRK2 inh confirm inactive | FAM quench CP1 inactive
CCCCc1nc2sc3c(c2c(=O)[nH]1)CCC3	GRK2 aptamer HTS 58 (no result: CAL PDZ FP-2, ARNT TACC3 PPI) | GRK2 inh confirm inactive | FAM quench CP1 inactive
COc1ccccc1CNC(=O)C1COc2ccccc2O1 (stereo not drawn)	GRK2 aptamer HTS 52.0 | GRK2 inh confirm inactive | FAM quench CP1 inactive
COc1ccc(-n2c(=O)[nH]cc(C(=O)Nc3ccc4c(c3)OCCO4)c2=O)cc1OC	none
O=C(COC(=O)COc1ccccc1[N+](=O)[O-])NCc1ccc2c(c1)OCO2	GRK2 aptamer HTS 43 | GRK2 inh confirm inactive | FAM quench CP1 inactive
C[C@@H]1CN([C@@H](C)CO)C(=O)c2cc(C#Cc3ccccc3)cnc2O[C@@H]1CN(C)CC1CCOCC1	none (no result: GRK2 aptamer HTS, DDE Tn6 FP inh, CAL PDZ FP-1, CAL PDZ FP-2, DDE Tn7 FP inh)
COc1ccc(NC(=O)N(C)C[C@@H]2Oc3c(NS(=O)(=O)c4ccc(OC)cc4)cccc3C(=O)N([C@@H](C)CO)C[C@H]2C)cc1	none (no result: GRK2 aptamer HTS, DDE Tn6 FP inh, CAL PDZ FP-1, CAL PDZ FP-2, DDE Tn7 FP inh)
Cc1cnc(NC(=O)C(C)N2CCN(C)CC2)s1 (stereo not drawn)	none
Cc1ccc(S(=O)(=O)N2CCCNCC2)cc1	none
O=C(C[C@H]1CC[C@@H](NC(=O)CC2CC2)[C@H](CO)O1)NCc1ccc(-c2ccccc2)cc1	none (no result: GRK2 aptamer HTS, DDE Tn6 FP inh, CAL PDZ FP-1, CAL PDZ FP-2, DDE Tn7 FP inh)
O=C1NC(c2cccc(Br)c2)=N/C1=C\c1ccco1	GRK2 aptamer HTS 50 | GRK2 inh confirm inactive | FAM quench CP1 inactive

Compound activity as filed in PubChem.
